Compound activity (PubChem)
CYP2C19 inhib: inhibitors of human CYP2C19; P33261; CYP2C19 Supersomes, luciferin-H EGE luminescence, 30 min; inhibition, % at 5 µM; actives 21% (n = 96,000); AID 778;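 active means CYP2C19 inhibition above a set limit at 5 µM in the primary screen, cut at about 50% in these data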;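 further: plate controls were negative control wells for no effect and 2.5 mM tranylcypromine positive control for full effect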
CYP2C19 activ: cytochrome P450 2C19 (human) activation | P33261 | recombinant CYP2C19, luciferin-H EGE luminescence; hits give high values; 0 = fully inhibited enzyme, 1 = untreated enzyme | activation factor at 5 µM | 96,000 tested, under 10 active | AID 1025;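 active means activation factor of at least 2 at 5 µM in the primary screen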;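 further: 0 = wells with 2.5 mM tranylcypromine and 1 = vehicle-only wells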
CYP2C9 inh: inhibitors of human CYP2C9; CYP2C9 Supersomes, luciferin-H conversion, luminescence; inhibition, % at 5 µM; AID 777; P11712; actives 20% (n = 96,000);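 active means blocking of liver enzyme CYP2C9 beyond about 50% at 5 µM, limit read from the data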
Target sequence (P11712 whole entry, looked up): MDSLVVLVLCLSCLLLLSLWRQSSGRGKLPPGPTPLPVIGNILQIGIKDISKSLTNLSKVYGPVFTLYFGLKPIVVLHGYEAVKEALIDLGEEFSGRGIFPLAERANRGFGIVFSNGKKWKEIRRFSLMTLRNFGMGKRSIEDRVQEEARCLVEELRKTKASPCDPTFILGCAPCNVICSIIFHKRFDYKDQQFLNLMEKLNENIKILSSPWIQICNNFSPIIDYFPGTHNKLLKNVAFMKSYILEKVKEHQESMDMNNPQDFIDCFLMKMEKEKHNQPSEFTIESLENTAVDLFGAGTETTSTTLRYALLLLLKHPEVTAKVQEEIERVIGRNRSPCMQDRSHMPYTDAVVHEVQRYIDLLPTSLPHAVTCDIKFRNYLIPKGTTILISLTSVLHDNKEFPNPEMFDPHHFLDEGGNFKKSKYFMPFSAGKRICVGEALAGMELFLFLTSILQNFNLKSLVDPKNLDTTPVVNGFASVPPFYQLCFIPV
HIV Rev-RRE inh: HIV Rev-RRE protein-RNA interaction inhibition | P05866 | Rev peptide-RRE RNA binding, FRET | inhibition, % at 8 µM | actives 0.79% (n = 97,000) | AID 704;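 active means inhibition above the screen-wide mean plus 3 SD, cut at about 35% in these data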;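 further: 0% = median DMSO wells and 100% = median Neomycin B control wells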
Target sequence (P05866 whole entry, looked up): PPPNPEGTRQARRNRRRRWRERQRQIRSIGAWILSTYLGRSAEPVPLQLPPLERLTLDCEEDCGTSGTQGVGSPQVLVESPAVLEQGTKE
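Assay system: Rev peptide and RRE RNA, both fluorescently labelled; times: 5 min preincubation and 15 min binding, 25 °C; detection: FRET, ex 480 nm, em 540 and 671 nm; read-out basis: % inhibition from 671/540 nm acceptor-to-donor ratio, scaled between controls; benchmarks: DMSO low control, neomycin B high control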
CYP2C9 act: increases human cytochrome P450 2C9 activity | recombinant CYP2C9, luciferin-H conversion, luminescence; hits give high values; factor 1 = untreated enzyme, 0 = blocked | activation factor at 5 µM | actives 1.4% (n = 96,000) | AID 1024;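 active means activation factor of 2 or more for CYP2C9 at a 5 µM dose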;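 further: 0 = sulfaphenazole-blocked wells and 1 = vehicle-only wells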
Cav32 inh: inhibitors of human Cav3.2 T-type calcium channel; actives 4% (n = 100,000); AID 449739; Cav3.2-expressing cells, Fluo-4 calcium fluorescence FDSS; hits give low values; O95180; B-score at 10 µM;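 active means single-dose well whose peak fluorescence ratio is a statistical outlier from its plate by either plate-standardised score or position-corrected B-score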
Active calls of the source: *; x = no result given; [ ] = remark or other dose. Shown are actives, neighbours in structure and some others; about 27% of the full set was active somewhere.

SMILES | CYP2C19 inhib | CYP2C19 activ | CYP2C9 inh | HIV Rev-RRE inh | CYP2C9 act | Cav32 inh
COC(=O)Oc1ccc(/C=N/NC(=O)CN(c2ccccc2Cl)S(C)(=O)=O)cc1OC | 33.7 | 0.7 | 62.8* | 4.8 | 0.4 | -0.268
COc1ccc(C2CC(c3cc(Br)ccc3F)n3nnnc3N2)cc1 (stereo unspecified) | 38.1 | 0.6 | 63.8* | x | 0.4 | -0.143
O=c1cc(CSc2nc3ccccc3[nH]2)c2ccccc2[nH]1 | 34.2 | 0.7 | 38.0 | -0.6 | 0.6 | 1.11
COc1ccc(-c2nc(NC(=O)Cn3ccc(C(F)(F)F)n3)sc2C)cc1 | 57.4* | 0.4 | 39.8 | 13.4 | 0.6 | -7.56*
c1ccc(CN2c3ccccc3-c3nc4ccccc4n3C2c2ccccn2)cc1 (stereo unspecified) | 19.9 | 0.8 | 42.3 | 1.8 | 0.6 | -6.59*
Cc1c(-c2cccs2)[n+](=O)c2c(n1[O-])CCCCC2 | 59.3* | 0.4 | 49.3 | 3.8 | 0.5 | 0.881
CCCOc1ccc(S(=O)(=O)NCCN2CCOCC2)c2ccccc12 | 98.8* | 0 | 44.5 | 4.6 | 0.6 | 1.05
O=C1/C(=C/c2ccccc2)Nc2ccccc21 | 6.6 | 0.9 | 28.2 | 128.9*[fluorescence artefact?] | 0.7 | x
CCN(CC)c1nc2ccccc2n2cnnc12 | -0.4 | 1 | 15.2 | -1.2 | 0.8 | -0.6
CCC(Sc1nc2cc3c(cc2c(=O)n1Cc1ccco1)OCO3)C(=O)Nc1cccc(OC)c1 (stereo unspecified) | 24.1 | 0.8 | 60.0* | -2.5 | 0.4 | -1.42
Cc1cc(Cl)c(S(=O)(=O)Nc2ccc3c(c2)OCO3)cc1OCC(=O)NC1CCCCC1 | 79.0* | 0.2 | 61.8* | 9.8 | 0.4 | -4.23*
C=CCN(C(=O)CNC(=O)c1ccco1)C(C(=O)NC1CCCCC1)c1ccccc1 (stereo unspecified) | 83.4* | 0.2 | 70.4* | -0.8 | 0.3 | 0.218
O=C(O)CCc1ccc(-c2ccccc2)n1Cc1ccco1 | 62.7* | 0.4 | 46.8 | 9.5 | 0.5 | 0.00505
O=C1N[C@@H](Cc2cn(S(=O)(=O)c3c(F)c(F)c(F)c(F)c3F)c3ccccc23)C(=O)N[C@H]1Cc1ccccc1 | x | x | x | x | x | 0.394
O=C1c2cccc3c(N4CCCCC4)ccc(c23)C(=O)N1CCO | 27.2 | 0.7 | 43.2 | 118.0*[fluorescence artefact?] | 0.6 | -6.12*
CCOc1ccc(C(C)=O)cc1COC(=O)C1=COCCO1 | 63.5* | 0.4 | 46.8 | 0.9 | 0.5 | -0.299
CC1CCCC(C)N1CCNC(=O)C1CCN(S(=O)(=O)N2CCCCC2)CC1 (stereo unspecified) | 6.2 | 0.9 | -6.1 | 12.6 | 1.1 | -1.82
Cc1ccc(C(=O)Nc2nncs2)cc1S(=O)(=O)N1CCOCC1 | 45.3 | 0.5 | 36.7 | -2.2 | 0.6 | -0.47
Cc1cc(NC(=O)c2cc(CC(C)C)on2)n(-c2ccccc2)n1 | x | x | x | 3.4 | x | -1.57
Cn1cc(SCC(=O)Nc2ccc3c(c2)OCCO3)c2ccccc21 | 62.8* | 0.4 | 42.7 | 2.1 | 0.6 | -0.848
COC(=O)[C@@H]1C[C@@]2(O)[C@H](O)[C@H](O)[C@H](O)C[C@H]2N1CC1CC1 | x | x | x | x | x | 0.107
Cc1ccc(-c2[nH]c3cc(C(=O)NCCCn4ccnc4)ccc3c(=O)c2O)cc1 | x | x | x | x | x | 0.722
Cc1ccc(-c2cc(C(=O)NCc3ccccn3)c3ccccc3n2)cc1C | 33.3 | 0.7 | 58.7* | 8.1 | 0.4 | -2.62
COc1ccc(NC(=O)Nc2cccc(OC)c2)cc1 | x | x | x | 3.8 | x | -0.112
CCOC(=O)N1CCC(NC(=O)c2ccc(CNS(=O)(=O)c3ccc(F)cc3)cc2)CC1 | 3.6 | 1 | 32.6 | 3.4 | 0.7 | 1.66
SMILES | CYP2C19 inhib | CYP2C19 activ | CYP2C9 inh | HIV Rev-RRE inh | CYP2C9 act | Cav32 inh
O=Cc1ccc(N2CCCC2)c(F)c1 | 48.7 | 0.5 | 12.4 | 34.4 | 0.9 | 1.09
Cc1ccc(CNC(=O)C2(NC(=O)Nc3ccc(C)cc3)CCCCC2)cc1 | 45.9 | 0.5 | 53.8* | 5.6 | 0.5 | -0.0795
N#CC1=C(N)Oc2n[nH]c(-c3ccccn3)c2C1c1c(F)cccc1Cl (stereo unspecified) | 10.3 | 0.9 | 17.3 | 4.2 | 0.8 | x
Cc1ccc(S(=O)(=O)NC(=O)c2ccc(-c3ccc(-c4ccccc4)cc3)o2)c(C)c1 | x | x | x | x | x | -4.3*
Fc1ccc(CSc2nc3ccccc3[nH]2)cc1 | 93.4* | 0.1 | 55.5* | 5.6 | 0.4 | x
COc1ccc(C2CC(=O)N3CN(c4ccc(C)c(Cl)c4)CSC3=C2C#N)cc1 (stereo unspecified) | 77.1* | 0.2 | 97.6* | 2.0 | 0 | -3.3
CCOC(=O)c1cc2sc(C)cc2n1CC(=O)Nc1cccc(C)c1C | x | x | x | x | x | -1.65
COc1ccccc1-c1c(C)nn2c(N3CCC(C(N)=O)CC3)cc(C)nc12 | -3.4 | 1 | -1.0 | 0.1 | 1 | 0.92
CCOC(=O)CCCCC(=O)NC(CO)C(=O)NC (stereo unspecified) | -15.8 | 1.2 | -20.5 | 5.4 | 1.2 | -0.0843
Cc1onc(-c2ccncc2)c1C(=O)O | -8.8 | 1.1 | 10.6 | -1.7 | 0.9 | 1.44
CCOc1[nH]n(-c2ccccc2)c(=O)c1C=Nc1ccc(Cl)cc1 | -22.2 | 1.2 | 0.8 | -1.4 | 1 | -0.109
CC1(C)NC(=O)N(CC(O)CN(Cc2ccccc2)Cc2ccccc2)C1=O (stereo unspecified) | 84.7* | 0.2 | 28.3 | 6.3 | 0.7 | -0.651
Cc1ccc(C(=O)c2coc3ccc(O)c(CN4CCN(C)CC4)c23)cc1 | 78.5* | 0.2 | -11.3 | 7.1 | 1.1 | -1.25
Cc1cc(NC(=O)c2ccco2)ccc1-n1cnnn1 | 33.3 | 0.7 | 30.7 | 3.9 | 0.7 | 0.675
CCOC(=O)C1CCCN(C(=O)CC(C)c2ccccc2)C1 (stereo unspecified) | 79.0* | 0.2 | 84.4* | -0.6 | 0.2 | -0.754
CCc1[nH]nc2c1C(Cc1ccccc1)C(C#N)=C(N)O2 (stereo unspecified) | 53.2* | 0.5 | 14.4 | -4.0 | 0.9 | 0.0724
O=C(NCc1ccco1)C1CCCN(S(=O)(=O)c2cccc3nsnc23)C1 (stereo unspecified) | 30.5 | 0.7 | -8.2 | x | 1.1 | 0.31
O=C(CN1CCN(C(c2ccccc2)c2ccccc2)CC1)NC(=O)NCc1ccco1 | 7.4 | 0.9 | -95.9 | 5.0 | 2* | -5.1*
C=C(C)C1Cc2c(C)nn(-c3cc(C)c4ccccc4n3)c2C1 (stereo unspecified) | x | x | x | 3.8 | x | x
C=C(C)c1cccc(C(C)(C)NC(=O)N2CCCCC2CC)c1 (stereo unspecified) | 51.3* | 0.5 | 89.4* | 2.5 | 0.1 | -4.54*
CC(C)NC(=O)c1nc2ccccc2s1 | 25.2 | 0.7 | 9.2 | 3.6 | 0.9 | 0.945
COc1ccccc1CNS(=O)(=O)c1c(C)noc1C | 42.9 | 0.6 | 23.3 | 3.5 | 0.8 | 0.263
O=C(NCCc1ccccc1)[C@@H]1CC=C[C@@H]2CCN(Cc3ccc(Cl)c(Cl)c3)C(=O)[C@@H]21 | x | x | x | x | x | -2.18
Cc1ccc(S(=O)(=O)N(CCCN2CCCC2=O)Cc2cc3c(C)ccc(C)c3[nH]c2=O)cc1 | 10.9 | 0.9 | 62.8* | 6.4 | 0.4 | 1.68
